Laboratory results reported in publication PMC9050340 (RSC Advances, 2020).
≈ marks a conversion by molar mass, not a printed value.

Assays:
[1] = cited from earlier work; for IC50, inhibition of oxidation of DPPH: from P. latifolia leaves
[2] = DPPH radical scavenging activity assay; details: 30 min, room temperature, ethanol
Summary of the method: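 Test compound in absolute ethanol (2–100 μg mL−1; 40 μg mL−1 for screening), 1 mL mixed with 2 mL of freshly prepared DPPH (20 μg mL−1 in absolute ethanol). Incubated 30 min at room temperature in the dark, then absorbance read at 517 nm against an absolute ethanol blank. Ascorbic acid as positive control. % scavenging from blank versus sample absorbance; IC50 by nonlinear regression.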

MDA-MB-231 cells = assay: Wound-healing scratch; assay type: cell-based, human; details: MDA-MB-231, 10 μM, HGF-induced, 24 h
Summary of the method: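 MDA-MB-231 cells grown overnight to confluent monolayers, scratched with a pipette tip, washed twice with PBS, then fresh RPMI. Test compound (10 μM, from 10 mM DMSO stock; DMSO ≤0.1%) added in serum-free defined medium with […] HGF, in triplicate, for 24 h. Cells fixed and Giemsa-stained; wound width imaged at 0 and 24 h. % migration calculated relative to DMSO control.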

MCF-7 = assay: MTT antiproliferative; assay type: cell-based; details: Homo sapiens, MCF7, read-out: Cytotoxicity (IC50 μM) MCF-7
MTT antiproliferative = assay type: cell-based; details: human, MCF-10A cells (normal breast cell line)

IC50, DPPH radical scavenging [2] [µg/mL] | SMILES | IC50, inhibition of oxidation of DPPH [1] [µg/mL] | further results
– | COc1cc(C2Oc3c(OC)cc(C=CC=O)cc3C(O)C2O)ccc1O (centres unmarked) [4′-hydroxy-8,3′-dimethoxy-6-acroleinylflavan-3,4-diol] | 22.5 | –
– | CC(CO)c1cc2c(c(O)c1O)C1=CC(=O)CC(C)(C)C1(C)C=C2 (centres unmarked) [11,12,16-trihydroxy-2-oxo-5-methyl-10-demethyl-abieta-1,[10] and 6,8,11,13-pentene] | – | IC50 towards DPPH assay ([1]; from P. serratifolia): 20.4 ± 1.3 µg/mL (≈ 62.1 µM)
10 ± 0.3 (≈ 56.8 µM) | O=C1O[C@H]([C@@H](O)CO)C(O)=C1O [L-ascorbic acid, reference compound] | – | –
– | O=C1C[C@@H](c2ccc(O)cc2)Oc2cc(O)cc(O)c21 [naringenin] | 16.0 | –
– | CC1(C)CC[C@]2(C(=O)O)CC[C@]3(C)C(=CC[C@@H]4[C@@]5(C)CC[C@H](O)C(C)(C)[C@@H]5CC[C@]43C)[C@@H]2C1 [Compound 10, oleanolic acid] | – | cell migration inhibition in wound-healing assay (MDA-MB-231 cells): suppressed
17.50 ± 1.3 (≈ 28 µM) | C[C@@H]1O[C@@H](O[C@@H]2[C@@H](O)[C@H](OCCc3ccc(O)c(O)c3)O[C@H](CO)[C@H]2OC(=O)/C=C/c2ccc(O)c(O)c2)[C@H](O)[C@H](O)[C@H]1O [Compound 5, verbascoside] | – | IC50 (MCF-7): 10.5 ± 0.52 µM; IC50 at 48 h (MTT antiproliferative): 13.9 ± 0.69 µM
